S1P4 agonist – agonists of human S1P4 receptor | O95977 | S1P4-expressing cell line, agonist reporter assay | activation, % at 4.98 µM | actives 0.35% (n = 220,000); in the data active means activation above about 11%;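 further: 0% = DMSO vehicle and 100% = reference agonist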
L major viab – reduces viability of Leishmania major promastigotes | resazurin fluorescence viability | inhibition, % at 10 µM | actives 9% (n = 200,000) | AID 1063; in the data active means inhibition above about 50%;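 further: promastigotes grown with compound for 44 hours at 28 °C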
S1P4 antag – human S1P4 receptor antagonism. S1P4-expressing cells, antagonist mode, reporter read-out. inhibition, % at 4.98 µM. actives 0.26% (n = 220,000); in the data active means inhibition above about 29%;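 further: 0% = wells stimulated with agonist and 100% = vehicle wells without agonist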
Mdm2 ligase inh – inhibitors of human Mdm2 E3 ubiquitin ligase. Q00987. cell-based MDM2 ubiquitination luciferase reporter, 2 h; 0 = plate control, 100 = twice control, blank-subtracted. signal enhancement, % at 5 µM. actives 0.11% (n = 210,000). AID 1230;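 active means signal enhancement of 30% or more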;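 further: luminescence tracks abundance of the self-degrading MDM2-luciferase fusion protein; higher signal means inhibition of MDM2 E3 ligase activity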
Target sequence (Q00987 whole entry, looked up, the tested form may be a part): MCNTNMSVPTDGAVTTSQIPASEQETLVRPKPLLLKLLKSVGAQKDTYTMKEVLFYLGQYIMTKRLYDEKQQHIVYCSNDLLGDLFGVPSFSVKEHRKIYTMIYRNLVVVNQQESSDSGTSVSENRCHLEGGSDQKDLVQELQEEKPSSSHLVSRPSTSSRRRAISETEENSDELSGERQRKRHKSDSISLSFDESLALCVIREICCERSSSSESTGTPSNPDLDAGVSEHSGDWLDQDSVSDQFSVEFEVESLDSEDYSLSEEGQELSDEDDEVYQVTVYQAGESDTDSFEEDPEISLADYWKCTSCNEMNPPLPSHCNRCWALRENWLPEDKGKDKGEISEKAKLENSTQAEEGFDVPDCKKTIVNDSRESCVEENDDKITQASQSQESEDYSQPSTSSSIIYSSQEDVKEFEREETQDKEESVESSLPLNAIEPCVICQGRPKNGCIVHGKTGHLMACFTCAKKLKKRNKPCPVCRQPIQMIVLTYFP
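Assay system: mammalian cells stably expressing self-ubiquitinating, self-degrading MDM2 E3–luciferase fusion. Quantity: 2000 cells in each well. Medium: DMEM culture medium. Compound dosing: single-point 5 µM. Timing: cell settling 4 h, compound treatment 2 h, both 37 °C. Technique: luciferase luminescence. Read-out basis: percent signal gain over controls, blank-subtracted. Benchmarks: plate controls and plate blanks.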
S1P3 antagonist – S1P3 (human) receptor antagonism; inhibition, % at 4.98 µM; AID 485; CHO S1P3 NFAT-BLA reporter, FRET fluorescence, antagonist mode; Q99500; actives 0.27% (n = 170,000);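 active means inhibition above the plate cutoff, the mean inhibition of test wells on that plate plus 3 SD, cut at about 28% in these data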;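 further: cells challenged with S1P at its EC80 of 0.8 µM; blue over green emission ratio from cleaved BLA substrate after 4 h stimulation; 0% = S1P-stimulated wells and 100% = unstimulated DMSO-only wells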
* marks the source's active call; other numbers are inactive results; / = no result given. Only a selection was taken, and hits are over-represented in it overall.

SMILES | S1P4 agonist | L major viab | S1P4 antag | Mdm2 ligase inh | S1P3 antagonist
COc1ccccc1NC(=O)C1=C(C)Nc2nc(-c3cccs3)nn2C1c1cccnc1 (stereo not given) | -1 | 97* | -4 | -10 | 34
Cc1ccc(SCCCCN2CCNCC2)cc1 | -1 | 100* | 2 | -8 | -4
O=C(COC(=O)c1cc(Cl)ccc1[N+](=O)[O-])Nc1cccc2ccccc12 | 1 | -5 | -4 | 1 | -19
Nc1cnn(Cc2ccccc2F)c1 | 2 | 100* | 3 | 0 | -10
CCN(CC)c1cc(C)c2cc(NC(=O)c3cccs3)ccc2n1 | 0 | 24 | -9 | 0 | 11
Cc1ccccc1N=C(NOCc1ccc(Cl)cc1Cl)c1nonc1N | 1 | 13 | -2 | -17 | /
Cc1cc(C)n(-c2nc(SCCN(C)C)c3c4c(sc3n2)COC(C)(C)C4)n1 | -2 | 101* | -7 | -1 | /
CCCC(=O)NC(=S)Nc1cccc(NC(=O)c2ccccc2)c1 | 3 | 46 | -15 | -13 | 7
Cc1cc(C(=O)Nc2ccc3nc(C)sc3c2)c2ccccc2n1 | 0 | / | 0 | / | -1
CCCCC(=O)NCCc1cc2c(OC)ccc(OC)c2[nH]c1=O | 2 | 1 | -7 | 2 | 18
O=C(CNc1ccc2ccccc2c1)NNC1=NCCC1 | 0 | -2 | 15 | 9 | -1
COc1ccc(C(=O)Nc2nc3ccccc3[nH]2)cc1OC | 1 | 65* | -12 | 6 | -3
CC(CN1CCOCC1)OC(=O)C(c1ccccc1)c1ccccc1 (stereo not given) | 1 | 6 | -12 | -2 | /
C=CCn1c(=NC(=O)c2ccc(S(=O)(=O)N3CCc4ccccc4C3)cc2)sc2cc(S(N)(=O)=O)ccc21 | 1 | 9 | -10 | -8 | -14
O=C(Nc1cnn(Cc2ccc(F)cc2)c1)C(c1ccccc1)c1ccccc1 | -1 | 51* | -16 | -15 | 2
Cc1cc(C)nc(NC(=O)CSc2nc3ccccc3s2)n1 | 0 | 2 | -3 | -34 | /
CC(C)Oc1cccc(C(=O)C2CCCN(Cc3cnc(N4CCCC4)s3)C2)c1 (stereo not given) | -1 | 37 | -6 | -8 | -17
COc1ccc(-c2cn(-c3ccc(Cl)cc3)c3[n+]2CCCCC3)cc1 | 0 | / | 15 | -12 | 8
COc1ccc(OC)c(Nc2nc(-c3sc(NC(=O)C(C)(C)C)nc3C)cs2)c1 | 1 | 93* | -19 | -19 | /
Cc1cc2c(cc(C(=O)OC(C(=O)NCc3ccco3)C(C)C)n2C)o1 (stereo not given) | 1 | 99* | -1 | -12 | -28
CC(CN1CCCCC1)OC(=O)C(C)(c1ccccc1)c1ccccc1 (stereo not given) | -1 | 100* | -15 | -13 | /
CC(=O)N(CCC(Cc1ccccc1)c1ccc2c(c1)OCO2)Cc1ccccc1F (stereo not given) | 3 | 9 | -8 | -10 | /
CCCCC(=Nc1ccccc1OC)C1=C(O)CC(c2ccccc2)CC1=O (stereo not given) | -2 | 6 | -18 | 2 | 17
Cc1onc(-c2c(F)cccc2Cl)c1C(=O)OCC(=O)c1c(N)n(C)c(=O)n(C)c1=O | 1 | 76* | -14 | -4 | 0
Cc1[nH]c2ccccc2c1CCNC(=O)c1ccc2c(c1[N+](=O)[O-])C(=O)c1ccccc1C2=O | 2 | 95* | -8 | -24 | /
SMILES | S1P4 agonist | L major viab | S1P4 antag | Mdm2 ligase inh | S1P3 antagonist
CCCCCCCCCn1c2c(c(=N)c3c1CCC3)CCC2 | 0 | 100* | -3 | -57 | /
O=C(NNC(=O)C1CC(c2cccnc2)=NO1)Nc1cccc(F)c1 (stereo not given) | 3 | 5 | 7 | -7 | /
Cc1ccn2c(NC(=O)C(C)(C)Oc3ccc(Cl)cc3)c(-c3cccs3)nc2c1 | 0 | 29 | -30 | -11 | 3
CCOc1cc(Br)c(Br)c(C=Nc2ccc(NC(C)=O)cc2)c1O | 0 | 68* | 4 | -4 | -3
Cc1ccccc1N=C/C=C1\N(C)c2ccccc2C1(C)C | 0 | 97* | -2 | -5 | /
c1ccc2c(c1)[nH]c1c(N3CCCC3)ncnc12 | 1 | 58* | -15 | -19 | 19
COc1ccccc1-c1c(C)oc2c(CN3CCN(C)CC3)c(O)ccc2c1=O | 1 | 90* | -16 | -16 | /
Cc1nc(-c2cccnc2)sc1C(=O)Nc1ccc(C(F)(F)F)cc1 | 1 | 4 | -19 | 1 | /
Cc1cc(C)c2c3c(sc2n1)C(=O)N(c1ccccc1)CC(=O)N3 | 1 | / | -5 | -16 | -3
Cc1ccc(Cl)cc1N1CCN(CC(O)COC(C)C)CC1 (stereo not given) | 0 | / | -5 | -7 | 8
CC1(C)CC(N=c2cc(-c3ccccc3)oc3ccc(Cl)cc23)CC(C)(C)N1 | 3 | 101* | -5 | -19 | -9
CC(=O)NC(=S)Nc1ccc(NC(=O)c2cccnc2Cl)cc1 | -2 | / | 6 | -9 | 3
O=C(Nc1cccc(Cl)c1)OCc1cncs1 | 1 | 78* | -7 | -17 | /
O=C1NC(=S)N/C1=C/c1ccc(-c2c(Br)cc([N+](=O)[O-])cc2Br)o1 | 2 | 19 | 12 | -14 | /
COc1ccc(CNCCC(c2ccccc2)c2ccc3c(c2)OCO3)cc1 (stereo not given) | 0 | 100* | -4 | -12 | /
Cc1cc(S(=O)(=O)N2CCCCCC2)c(Cl)cc1Cl | 0 | 3 | 1 | -23 | /
CCC1Cc2c(nc3c4c(nc(N5CCOCC5)c(C#N)c24)NC(C)=N3)O1 (stereo not given) | -2 | 15 | 2 | / | -9
c1ccc(Nc2ncnc3[nH]ncc23)cc1 | -1 | / | -9 | -5 | 4
CC(=O)C(Cc1ccccc1)NC(=O)CN1CCc2ccccc2C1 (stereo not given) | 0 | 11 | -1 | -1 | 5
O=C(c1ccccc1)c1c[nH]c(C(=O)C(Cl)(Cl)Cl)c1 | 1 | 87* | -11 | -14 | 1
CCOC(=O)c1cc(-c2ccccc2)sc1NC(=O)CN1C(=O)NC(CC)(c2ccc(F)cc2)C1=O (stereo not given) | -2 | 28 | 4 | 6 | /
CCC1CCCCN1S(=O)(=O)c1ccc(S(=O)(=O)N(Cc2cccs2)C2CC2)cc1 (stereo not given) | 1 | 100* | 1 | -2 | 20
CCS(=O)(=O)N1CCN(c2ccc(Cl)cc2[N+](=O)[O-])CC1 | 1 | -3 | -22 | -7 | -11
CC(=O)Oc1ccc2cc(-c3ccccc3)c(=O)oc2c1 | 8 | / | 12 | -61 | 13
O=C(NCc1ccccc1)c1onc(CSc2ccccc2)c1C(=O)NCC1CC1 | / | / | / | 14 | /
O=C(CCl)N(C/C=C/c1ccccc1)c1ccc2c(c1)OCCO2 | 0 | 76* | 0 | -18 | 0
c1ccc2c(c1)[nH]c1c(N3CCSCC3)ncnc12 | -1 | 86* | -23 | -28 | /
Cc1noc(/C=C/c2ccco2)c1S(=O)(=O)N1CCC(C(=O)N2c3ccccc3CC2C)CC1 (stereo not given) | -1 | 43 | 5 | -5 | 41

Source: PubChem
